Holding throughout (format): functional, cell-based
The subject of test [1] is A2780. In words: Cytotoxicity against human A2780 cells by MTT assay. The procedure, abridged:
(§1)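 5-day MTT test on human tumor cells (KB epidermoid, HCT-8 ileocecal carcinoma, A2780 epithelial); cell-generated MTT-formazan solubilized in dimethyl sulfoxide and read as a measure of cell growth.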
(In general: Tetrazolium dyes change colour on reduction, which living cells bring about.)

Test [2] has as its system KB. In words: Cytotoxicity against human KB cells by MTT assay. The method in brief: as §1
Test [3] can be described thus: Cytotoxicity against HCT cells by MTT assay. To be noted: Homo sapiens. The method in brief: as §1

≈ marks a conversion by molar mass, not a printed value.

Broadly, the IC50 is the midpoint of a concentration-inhibition curve. As for `CCCCCCCCCC[C@H](O)[C@H]1CC[C@H]([C@H](O)CCCCCC(O)CCCCCCCCCCC2=C[C@H](C)OC2=O)O1` (some centres not stated) [CALAMISTRIN D], the IC50 in test [1] was found to be 0.431 µg/mL (≈ 0.708 µM); in test [2], 0.0273 µg/mL (≈ 0.0448 µM); in test [3], 0.0732 µg/mL (≈ 0.12 µM).

On to `CCCCCCCC[C@@H](O)[C@H]1CC[C@H]([C@H]2CC[C@H]([C@H](O)CCCCCCCCCCC[C@@H](O)CCC3=C[C@H](C)OC3=O)O2)O1` [CALAMISTRIN G], for which the IC50 in test [1] was determined as 0.00197 µg/mL (≈ 0.00316 µM); in test [2] it was 0.02 µg/mL (≈ 0.0321 µM); in test [3], 0.00331 µg/mL (≈ 0.00531 µM).

As for `CCCCCCCCCC[C@@H](O)[C@H]1CC[C@H]([C@H](O)CCCCCC(O)CCCCCCCCCCC2=C[C@H](C)OC2=O)O1` (some centres not stated) [CALAMISTRIN C], the IC50 came out at 0.00315 µg/mL (≈ 0.00517 µM) in test [1], 0.0605 µg/mL (≈ 0.0994 µM) in test [2] and 0.00473 µg/mL (≈ 0.00777 µM) in test [3].

For `CCCCCCCC[C@H](O)[C@H]1CC[C@H]([C@H]2CC[C@H]([C@H](O)CCCCCCCCCCCC(O)CCC3=C[C@H](C)OC3=O)O2)O1` (some centres not stated) [CALAMISTRIN F], the values for the IC50 in test [1], in test [2] and in test [3] were 0.0366 µg/mL (≈ 0.0588 µM), 0.051 µg/mL (≈ 0.0819 µM) and 0.00227 µg/mL (≈ 0.00364 µM), respectively.

For the origin of these results see ChEMBL document CHEMBL1155577, “New annonaceous acetogenins from the roots of Uvaria calamistrata” (J Nat Prod, 2000).
